Test results taken from ChEMBL document CHEMBL4725448, “Substituted Azabicyclo[2.2.1]heptanes as Selective Orexin-1 Antagonists: Discovery of JNJ-54717793” (ACS Med Chem Lett, 2020).
In brackets after ≈: the same amount, converted by molar mass.

Experiments:
[1] = Clearance in dog at 0.5 mg/kg, iv and […], po; assay type: ADME, organism-based, Canis lupus familiaris; details: in vivo, dose 2.5 mg/kg
[2] = Cmax in rat assessed as NOAEL at 200 mg/kg/day, po administered as repeated dose for 13 days; assay type: ADME, organism-based; design: route oral, time 13 day, dose 200 mg/kg/day; details: in vivo
[3] = Volume of distribution at steady state in primate; assay type: ADME; details: primates; read-out: Vdss
[4] = Drug concentration in Sprague-Dawley rat plasma at 10 mg/kg, po after 0.5 hrs by LC-MS/MS analysis; assay type: ADME, organism-based
Summary of the method: (§1)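 Brain and plasma levels (ng/mL) sampled 0.5 h after oral dosing at 10 or 30 mg/kg, alongside the ex vivo tenia tecta occupancy study.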

[5] = Clearance in primate; assay type: ADME; details: primates
[6] = Ex vivo receptor occupancy at OX1R in Sprague-Dawley rat brain tenia tecta using [3H]SB-674042 labelling at 10 mg/kg, po measured after 0.5 hrs by autoradiography; assay type: functional
Summary of the method: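 Rats received a single oral dose, and OX1R occupancy was measured by ex vivo binding autoradiography in brain tenia tecta sections at 0.5, 2 and 6 h after dosing. Occupancy is expressed as percent. Brain and plasma drug levels (ng/mL) were also sampled at the 0.5 h time point.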

[7] = Ex vivo receptor occupancy at OX1R in po dosed rat tenia tecta after 60 mins; assay type: functional, organism-based; details: 1 h
[8] = Cmax in primate; assay type: ADME; details: primates
[9] = Permeability across basolateral to apical side in MDCK cells; assay type: ADME, cell-based, Canis lupus familiaris; details: dog
[10] = Clearance in rat at 1 mg/kg, iv and 5 mg/kg, po; assay type: ADME, organism-based; details: in vivo
[11] = Oral bioavailability in dog at […]; assay type: ADME, organism-based, Canis lupus familiaris; details: in vivo, dose 2.5 mg/kg
PXR (NR1I2) = biological target: T1, PXR (NR1I2) (Homo sapiens, UniProt O75469); assay: Induction of human PXR at 10 uM relative to control; assay type: ADME; details: read-out: Activity
T1 sequence (O75469 whole entry): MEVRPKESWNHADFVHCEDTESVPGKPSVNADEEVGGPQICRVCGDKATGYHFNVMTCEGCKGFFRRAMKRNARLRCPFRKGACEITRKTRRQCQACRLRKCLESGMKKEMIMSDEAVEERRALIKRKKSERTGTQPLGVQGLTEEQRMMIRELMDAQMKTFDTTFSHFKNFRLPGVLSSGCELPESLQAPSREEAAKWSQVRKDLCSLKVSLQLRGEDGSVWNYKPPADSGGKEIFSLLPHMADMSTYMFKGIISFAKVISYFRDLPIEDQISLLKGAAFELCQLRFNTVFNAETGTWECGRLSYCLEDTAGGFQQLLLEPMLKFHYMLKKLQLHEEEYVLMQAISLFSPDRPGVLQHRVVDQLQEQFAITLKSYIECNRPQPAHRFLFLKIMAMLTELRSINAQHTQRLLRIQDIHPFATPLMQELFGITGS
Summary of the method: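 Human PXR activation as an indirect measure of CYP3A4 induction, at 10 μM, expressed as % of rifampicin control activation.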

[12] = Volume of distribution at steady state in dog at 0.5 mg/kg, iv and […], po; assay type: ADME, organism-based, Canis lupus familiaris; details: in vivo, dose 2.5 mg/kg, read-out: Vdss
[13] = AUC in human at 50 mg/day; assay type: ADME; design: dose 50 mg
[14] = […] clearance in dog at 0.5 mg/kg, iv and […], po; assay type: ADME, organism-based, Canis lupus familiaris; details: in vivo, dose 2.5 mg/kg
[15] = Protein binding in rat brain assessed as free fraction; assay type: ADME, tissue-based
[16] = AUC (0 to 24 hrs) in rat assessed as NOAEL at 200 mg/kg/day, po administered as repeated dose for 13 days; assay type: ADME, organism-based; design: route oral, time 13 day, dose 200 mg/kg/day; details: in vivo
[17] = Cmax in rat assessed as NOAEL at 200 mg/kg/day, po measured after immediately administered; assay type: ADME, organism-based; design: route oral, dose 200 mg/kg/day, time 13 day; details: in vivo
[18] = Volume of distribution at steady state in rat at 1 mg/kg, iv and 5 mg/kg, po; assay type: ADME, organism-based; details: in vivo, read-out: Vdss
[19] = Cmax in dog at 0.5 mg/kg, iv and […], po; assay type: ADME, organism-based, Canis lupus familiaris; design: dose 2.5 mg/kg; details: in vivo
[20] = Drug concentration in Sprague-Dawley rat brain at 10 mg/kg, po after 0.5 hrs by LC-MS/MS analysis; assay type: ADME, organism-based; details: read-out: Ct; summary of the method: as §1
[21] = Ex vivo receptor occupancy at OX1R in Sprague-Dawley rat brain tenia tecta using [3H]SB-674042 labelling at 30 mg/kg, po measured after 2 hrs by autoradiography; assay type: functional
Summary of the method: (§2)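 Ex vivo OX1R binding autoradiography in rat tenia tecta after a 30 mg/kg po dose; percent occupancy read at 0.5 and 2 h.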

[22] = Oral bioavailability in mouse at 5 mg/kg; assay type: ADME, organism-based; details: in vivo
[23] = Cmax in mouse assessed as NOAEL at 200 mg/kg/day, po administered as repeated dose for 13 days; assay type: ADME, organism-based; design: route oral, dose 200 mg/kg/day, time 13 day; details: in vivo
[24] = AUC (0 to 24 hrs) in rat assessed as NOAEL at 200 mg/kg/day, po administered as repeated dose for 6 days; assay type: ADME, organism-based; design: route oral, time 6 day, dose 200 mg/kg/day; details: in vivo
[25] = Lipophilicity, logD of the compound at pH 7.4; assay type: physicochemical; details: buffer
[26] = Cmax in mouse assessed as NOAEL at 200 mg/kg/day, po measured after immediately administered; assay type: ADME, organism-based; design: route oral, time 13 day, dose 200 mg/kg/day; details: in vivo
[27] = Stability in rat liver microsomes assessed as extraction ratio; assay type: ADME, Microsome; details: read-out: ERH
Summary of the method: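 Metabolic stability in human or rat liver microsomes, expressed as extraction ratios.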

[28] = Protein binding in rat plasma assessed as free fraction; assay type: ADME, cell-free
[29] = […] clearance in mouse at 1 mg/kg, iv and 5 mg/kg, po; assay type: ADME, organism-based; details: in vivo
[30] = Protein binding in dog plasma assessed as free fraction; assay type: ADME, cell-free, Canis lupus familiaris
[31] = Drug concentration in Sprague-Dawley rat plasma at 30 mg/kg, po after 0.5 hrs by LC-MS/MS analysis; assay type: ADME, organism-based; summary of the method: as §1
[32] = Ex vivo receptor occupancy at OX1R in Sprague-Dawley rat brain tenia tecta using [3H]SB-674042 labelling at 30 mg/kg, po measured after 0.5 hrs by autoradiography; assay type: functional; summary of the method: as §2
[33] = Drug concentration in Sprague-Dawley rat brain at 30 mg/kg, po after 0.5 hrs by LC-MS/MS analysis; assay type: ADME, organism-based; details: read-out: Ct; summary of the method: as §1
[34] = AUC (0 to 24 hrs) in rat assessed as NOAEL at 200 mg/kg/day, po measured after immediately administered; assay type: ADME, organism-based; design: route oral, time 13 day, dose 200 mg/kg/day; details: in vivo
[35] = Dissociation constant, pKa of the compound; assay type: physicochemical

`O=C(c1cccc(F)c1-c1ncccn1)N1[C@@H]2CC[C@H]1[C@H](Nc1cnc(C(F)(F)F)cn1)C2` showed a clearance [1] of 0.9 mL/min/kg, a Cmax [2] of 6980 ng/mL and a Vd [3] of 0.8 L/kg. It also gave a concentration at 0.5 h [4] of 1190 ng/mL, a clearance [5] of 14 mL/min/kg and an Activity [6] of 70%. It also gave an EC50 [7] of 0.085 µg/mL (≈ 0.185 µM), an ED50 ([7]; po, time 60 min) of 1.3 mg/kg and a Cmax [8] of 349 ng/mL. It also gave a Papp B→A [9] of 64.4 ×10⁻⁶ cm/s, a clearance [10] of 17 mL/min/kg and a bioavailability [11] of 48%. It also gave an activity at 10 µM (PXR (NR1I2)) of 29%, a Vd [12] of 0.6 L/kg and an AUC [13] of 6870 ng·h/mL. For the same molecule, the clearance [14] was 4.8 mL/min/kg, the fraction unbound [15] was 0.09 and the AUC at 312 h [16] was 36200 ng·h/mL. It also gave a Cmax [17] of 30900 ng/mL, a Vd [18] of 1.4 L/kg and a Cmax [19] of 2240 ng/mL. The concentration at 0.5 h [20] was 188 ng/mL, the Activity [21] was 100% and the bioavailability [22] was 58%. The Cmax [23] was 24800 ng/mL, the AUC at 144 h [24] was 62000 ng·h/mL and the logD [25] was 2.18. The Cmax [26] was 32900 ng/mL, the hepatic extraction ratio [27] was 0.31 and the fraction unbound [28] was 0.23. For the same molecule, the clearance [29] was 29 mL/min/kg, the fraction unbound [30] was 0.21 and the concentration at 0.5 h [31] was 4960 ng/mL. For the same molecule, the Activity [32] was 100%, the concentration at 0.5 h [33] was 687 ng/mL and the AUC at 312 h [34] was 386000 ng·h/mL. For the same molecule, the pKa [35] was less than 2.
